Article PMC4938124 (Biochemistry, 2015)

What was measured:
[1] = target: T1, hIYD·flhq (Homo sapiens, UniProt Q6PHW0); test: Stopped-flow oxidation of hIYD·flhq by oxygen; format: biochemical; conditions: A446, 25 °C, pH 7.4, oxygen 60–610 μM
T1 sequence (Q6PHW0 32-289): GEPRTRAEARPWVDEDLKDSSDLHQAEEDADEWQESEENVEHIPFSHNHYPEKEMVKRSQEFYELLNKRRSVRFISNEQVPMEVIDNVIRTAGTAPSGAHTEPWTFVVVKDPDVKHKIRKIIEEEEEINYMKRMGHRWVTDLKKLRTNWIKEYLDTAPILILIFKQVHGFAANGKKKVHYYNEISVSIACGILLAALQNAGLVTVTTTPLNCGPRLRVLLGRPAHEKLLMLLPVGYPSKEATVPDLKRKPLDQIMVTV
Procedure, shortened: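 hIYD·flhq, made by stoichiometric dithionite titration under anaerobic conditions, 5 μM final, in 500 mM NaCl, 10% glycerol, 1 mM DTT, 50 mM sodium phosphate pH 7.4, 25 °C. Stopped-flow mix with equal volume of same buffer equilibrated with air or 10/50/100% O2 (oxygen solutions 60–610 μM). A446 traces single-exponential; diode-array spectra 4 ms–7 s. kox from linear fit of kobs versus [O2]; three independent measurements averaged.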

[2] = target: hIYD; conditions: estimate, limited by solubility; cited from earlier work
[3] = target: T2, hIYD·flox (Homo sapiens, UniProt Q6PHW0); test: Stopped-flow kinetics of halotyrosine binding to hIYD·flox; conditions: relative to Cl-, Br- and I-Tyr
T2 sequence (Q6PHW0 32-289): T1 sequence (Q6PHW0 32-289)
Procedure, shortened: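 hIYD (residues 1–31 removed, SUMO fusion, SUMO cleaved) in 500 mM NaCl, 10% glycerol, 1 mM DTT, 50 mM sodium phosphate pH 7.4, 25 °C. Stopped-flow mixing of equal volumes under air: hIYD·flox 2 μM final with halotyrosine 5–50 μM final. Flavin fluorescence quench (λex 450 nm, λem >530 nm) followed 1 ms–1 s, fit single-exponential. kon from least-squares fit of kobs versus ligand concentration.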

[4] = target: T1, hIYD·flhq; test: Stopped-flow single-turnover oxidation of hIYD·flhq by halotyrosines; format: biochemical; conditions: set by detection threshold of the stopped-flow instrument
Procedure, shortened: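 Anaerobic stopped-flow at 25 °C, pH 7.4 phosphate/NaCl/glycerol/DTT buffer. Dithionite-reduced hIYD·flhq was mixed 1:1 with argon-sparged halotyrosine. At 8 μM enzyme, I-Tyr was 20–200 μM and A446 was followed from 10 ms to beyond 7 s with single-exponential fits. At 5 μM enzyme, substrate was 200 μM, with diode-array spectra from 4 ms plus A360 traces fit single- or double-exponential. Spectra were globally analysed.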

[5] = tested on: IYD; conditions: cited from earlier work

## O=O [oxygen]
[1]
  kox, second-order rate constant for reaction between hIYD·flhq and oxygen: (9.3 ± 0.3) × 10^3 M^–1 s^–1

## N[C@@H](Cc1ccc(O)cc1)C(=O)O [Tyr, tyrosine]
[2]
  Kd: > 1 mM

## N[C@@H](Cc1ccc(O)c(F)c1)C(=O)O [F-Tyr]
[3]
  binding rate (kon) slower than the other halotyrosines: approximately 5 fold
[3]; listed as fluorotyrosine
  binding rate (kon) slower than the other halotyrosines: 5 fold
[4]
  oxidation of flhq slower than that with I-Tyr: at least 160 fold
[5]
  dehalogenation by IYD: inert
